Tests used:
[1] = tested on: SU-DHL-1 and SUP-M2 cells; assay: Annexin V apoptosis assay; format: cell-based, human; settings: 48 hr
In short: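 Cells collected at the end of treatment, washed in cold PBS, stained with an Annexin V-FLUOS kit per the maker's protocol, and analysed by flow cytometry.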

STAT5B = STAT5B (Homo sapiens, UniProt P51692); assay: Bio-Layer Interferometry binding, STAT5B
In short: (§1)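 Purified recombinant human STAT proteins were biotinylated, then direct binding of the test compound was measured by Bio-Layer Interferometry to give Kd.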

STAT3 target genes [2] = assay: qRT-PCR of STAT3 target genes in MOLM-16 tumors; format: in vivo, SCID mice; settings: single dose 25 mg/kg i.v.
In short: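 SCID mice with MOLM-16 tumours received vehicle or test compound i.v. Total RNA was isolated from tumour lysates and STAT3 target genes were quantified by qRT-PCR.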

STAT3 [3] = target: T1, STAT3 (Homo sapiens, UniProt P40763); assay: Fluorescence polarization; format: binding
In short: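 Competitive fluorescence polarisation assay. Recombinant STAT3 (25 nM) was premixed 5 min with 2.5 nM 5-FAM-labelled STAT3 SH2-domain ligand. The mix was added to serially diluted test compound and read after 1 hr at room temperature. Buffer: 50 mM NaCl, 10 mM HEPES pH 7.5, 1 mM EDTA, 0.01% Triton X-100, 2 mM DTT. IC50 came from nonlinear regression and was converted to Ki.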
Target sequence in this assay (P40763 127-688): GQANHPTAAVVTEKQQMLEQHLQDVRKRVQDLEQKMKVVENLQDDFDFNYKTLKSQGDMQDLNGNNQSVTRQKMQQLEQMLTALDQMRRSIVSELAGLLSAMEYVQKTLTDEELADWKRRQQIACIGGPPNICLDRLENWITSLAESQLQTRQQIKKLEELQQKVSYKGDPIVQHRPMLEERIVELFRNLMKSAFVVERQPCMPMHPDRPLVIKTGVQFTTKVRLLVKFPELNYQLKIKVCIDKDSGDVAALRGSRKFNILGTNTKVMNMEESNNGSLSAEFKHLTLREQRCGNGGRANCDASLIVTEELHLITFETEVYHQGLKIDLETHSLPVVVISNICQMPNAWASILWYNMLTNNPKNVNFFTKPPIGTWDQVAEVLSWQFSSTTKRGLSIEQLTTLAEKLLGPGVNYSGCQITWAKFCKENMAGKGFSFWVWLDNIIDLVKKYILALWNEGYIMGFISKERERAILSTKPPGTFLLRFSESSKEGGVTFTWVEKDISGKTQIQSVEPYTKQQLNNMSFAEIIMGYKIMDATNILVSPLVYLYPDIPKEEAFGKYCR

mouse STAT3 protein = mouse STAT3 protein (Mus musculus, UniProt P42227); assay: Pharmacodynamics in mouse tissues; format: in vivo, CD-1 mice; settings: single dose 100 mg/kg i.v.
In short: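 Female outbred CD-1 mice received a single i.v. dose. At set time points, liver, spleen, heart and kidney were collected and analysed by immunoblotting.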

SUP-M2 tumor = assay: SUP-M2 xenograft efficacy; format: in vivo, mice
In short: (§2)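 NOD/SCID female mice were injected subcutaneously in 5 mg/ml Matrigel with MOLM-16 (3 × 10^6), SU-DHL-1 (1 × 10^7) or SUP-M2 (1 × 10^7) cells. At about 150 mm3, mice were size-matched and randomised. Test compound or vehicle (10% PEG400 + 90% PBS) was given on the indicated schedules. Tumours were measured 2–3 times weekly, with volume = length×width²/2. TGI was calculated from group medians.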

[4] = tested on: c-Myc; STAT3 Y705 phosphorylation; assay: Immunoblotting of c-Myc and pSTAT3; format: cell-based, human; settings: 0.5 μM, 24 hr
In short: (§3)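 Treated cells were lysed in cell lysis buffer, resolved by SDS-PAGE, transferred to PVDF and probed by immunoblotting.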

[5] = Body weight and signs of toxicity in efficacy experiments; format: in vivo, mice; settings: all efficacy experiments
In short: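 Animal weights and signs of toxicity were recorded 2–3 times per week in NOD/SCID female mice with subcutaneous xenografts. Mice received test compound or vehicle (10% PEG400 + 90% PBS) on the indicated schedules.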

mutated STAT3 proteins [6] = target: mutated STAT3 proteins (Homo sapiens, UniProt P40763, Y705F); assay: Degradation of mutated STAT3 proteins in cells; format: cell-based; settings: DLD-1/STAT3 Y705F/Y705F cells, 1 μM, 24 hr
mutated STAT3 proteins [7] = assay: Degradation of mutated STAT3 proteins in cells; format: cell-based, human
[8] = tested on: DNA binding activities of STAT1, STAT5A or STAT5B; assay: STAT1, STAT5A, STAT5B DNA binding activity assay; format: cell-based, human; settings: MOLM-16
In short: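 Nuclear extraction: cells were swelled 15 min on ice in hypotonic HEPES pH 7.9/10 mM KCl buffer with DTT and phosphatase/protease inhibitors. NP-40 was added (0.5% final), and nuclei were extracted 15 min at 4°C in 0.4 M NaCl HEPES buffer, then cleared at 5,000 × g. ELISA: 5 μg extract was bound 1 hr at room temperature in TransAM STAT ELISA wells. Wells then received STAT antibody (1:1000, 1 hr), HRP secondary (1 hr) and colour development.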

MOLM-16 tumors = assay: MOLM-16 xenograft efficacy; format: in vivo, NOD/SCID female mice
In short: as §2

STAT4 = STAT4 (Homo sapiens, UniProt Q14765); assay: Bio-Layer Interferometry binding, STAT4
In short: as §1

[9] = tested on: ~5500 proteins quantified in each cell line; assay: Multiplexed quantitative proteomics in cell lines; format: cell-based, human; settings: 10 μM, 2.5 hr, three cell lines, p≤0.05
In short: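 Cells were exposed to test compound, then analysed by multiplexed quantitative proteomics. Significance was assessed by Student's t-test.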

[10] = target: monomeric and dimeric STAT3 protein (Homo sapiens, UniProt P40763); assay: Native electrophoresis and immunoblotting of STAT3 monomer/dimer; format: cell-based; settings: MOLM-16, 1 μM, within 5 hr
STAT3 [11] = target: T1, STAT3; assay: Bio-Layer Interferometry binding, STAT3
In short: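 Recombinant human STAT3 was biotinylated and binding measured by Bio-Layer Interferometry for Kd. Selectivity was taken from Kd values against other STATs.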
Target sequence in this assay (P40763 127-688): as above

STAT3 target genes [12] = assay: qRT-PCR of STAT3 target genes in MOLM-16 cells; format: cell-based, human; settings: MOLM-16, 1 μM, 8 hr
STAT3 [13] = target: T1, STAT3; assay: STAT3 protein degradation in human cells; format: cell-based
In short: as §3
Target sequence in this assay (P40763 whole entry): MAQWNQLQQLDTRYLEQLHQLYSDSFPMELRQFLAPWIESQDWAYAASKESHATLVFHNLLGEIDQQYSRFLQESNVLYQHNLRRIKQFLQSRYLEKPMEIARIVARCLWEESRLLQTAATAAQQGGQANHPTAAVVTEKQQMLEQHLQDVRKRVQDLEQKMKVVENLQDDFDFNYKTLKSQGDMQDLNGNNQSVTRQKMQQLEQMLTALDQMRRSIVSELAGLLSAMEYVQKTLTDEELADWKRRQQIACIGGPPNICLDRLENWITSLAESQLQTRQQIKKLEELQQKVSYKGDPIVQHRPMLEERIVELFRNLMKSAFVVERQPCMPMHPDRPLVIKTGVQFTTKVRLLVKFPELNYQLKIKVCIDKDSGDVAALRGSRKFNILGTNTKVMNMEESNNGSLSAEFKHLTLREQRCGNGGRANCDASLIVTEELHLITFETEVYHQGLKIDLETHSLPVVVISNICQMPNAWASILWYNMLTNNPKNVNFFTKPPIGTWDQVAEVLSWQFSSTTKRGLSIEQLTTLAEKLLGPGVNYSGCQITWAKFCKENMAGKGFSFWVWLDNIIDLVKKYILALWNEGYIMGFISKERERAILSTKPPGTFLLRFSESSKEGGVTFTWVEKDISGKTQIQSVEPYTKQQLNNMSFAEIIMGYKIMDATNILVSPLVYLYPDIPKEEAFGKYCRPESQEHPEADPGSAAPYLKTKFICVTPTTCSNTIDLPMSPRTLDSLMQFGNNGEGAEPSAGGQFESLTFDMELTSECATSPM

SU-DHL-1 xenograft = SU-DHL-1 xenograft efficacy; format: in vivo, mice
In short: as §2

[14] = tested on: transcriptional activities of STAT1 or STAT5A/B; assay: STAT1 and STAT5 dependent reporter cell lines; format: cell-based; settings: STAT-dependent reporter cell lines
In short: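 Reporter cells (1000–2000) were seeded in duplicate plates, one for luciferase and one for CellTiter-Glo viability. Test compound was added 4–6 hr later, and cells were cultured 24 or 48 hr. Firefly and Renilla luciferase were read, and signals were normalised to cell number from the viability plate.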

[15] = 100 mg/kg weekly or 50 mg/kg twice weekly for 4 weeks

Chain of mutated STAT3 proteins (Homo sapiens, UniProt P40763, Y705F) (Q96SW2 whole entry): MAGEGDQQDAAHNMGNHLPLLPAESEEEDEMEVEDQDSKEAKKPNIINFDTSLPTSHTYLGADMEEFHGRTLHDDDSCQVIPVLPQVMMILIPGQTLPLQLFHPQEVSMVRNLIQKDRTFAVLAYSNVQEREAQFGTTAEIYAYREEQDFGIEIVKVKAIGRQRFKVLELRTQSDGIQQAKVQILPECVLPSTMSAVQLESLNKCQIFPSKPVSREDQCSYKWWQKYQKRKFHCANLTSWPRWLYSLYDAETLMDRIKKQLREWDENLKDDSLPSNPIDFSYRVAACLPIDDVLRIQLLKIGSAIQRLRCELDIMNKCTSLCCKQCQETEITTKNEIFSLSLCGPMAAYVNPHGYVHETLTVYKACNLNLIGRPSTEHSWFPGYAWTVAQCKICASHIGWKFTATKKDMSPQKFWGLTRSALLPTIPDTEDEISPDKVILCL
Chain of mutated STAT3 proteins (Homo sapiens, UniProt P40763, Y705F) (P40763 2-770 Y705F): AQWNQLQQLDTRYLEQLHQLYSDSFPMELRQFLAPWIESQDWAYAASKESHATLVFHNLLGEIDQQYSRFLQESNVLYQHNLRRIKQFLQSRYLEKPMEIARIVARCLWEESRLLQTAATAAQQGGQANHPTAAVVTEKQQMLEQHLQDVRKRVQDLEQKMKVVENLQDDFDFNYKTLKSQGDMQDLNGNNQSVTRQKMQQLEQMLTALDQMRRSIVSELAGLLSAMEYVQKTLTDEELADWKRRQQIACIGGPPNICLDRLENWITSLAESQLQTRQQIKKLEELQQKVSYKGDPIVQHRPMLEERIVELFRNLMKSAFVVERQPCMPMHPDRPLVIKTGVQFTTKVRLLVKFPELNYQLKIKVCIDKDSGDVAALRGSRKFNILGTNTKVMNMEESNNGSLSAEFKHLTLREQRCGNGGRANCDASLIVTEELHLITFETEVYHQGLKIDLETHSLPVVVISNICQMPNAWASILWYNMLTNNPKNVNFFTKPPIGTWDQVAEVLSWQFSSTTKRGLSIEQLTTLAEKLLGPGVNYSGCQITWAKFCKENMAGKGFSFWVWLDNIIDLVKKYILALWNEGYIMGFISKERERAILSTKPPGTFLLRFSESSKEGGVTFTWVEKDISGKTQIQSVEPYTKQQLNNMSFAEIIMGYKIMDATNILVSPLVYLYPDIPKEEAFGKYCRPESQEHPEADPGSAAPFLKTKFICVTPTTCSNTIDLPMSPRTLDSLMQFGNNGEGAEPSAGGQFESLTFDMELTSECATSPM
Chain of monomeric and dimeric STAT3 protein (P40763 whole entry): as the sequence (P40763 whole entry) above
Chain of mouse STAT3 protein (P42227 whole entry): as the sequence (P40763 whole entry) above, with E760D counted along it
Chain of STAT5B (P51692 138-710): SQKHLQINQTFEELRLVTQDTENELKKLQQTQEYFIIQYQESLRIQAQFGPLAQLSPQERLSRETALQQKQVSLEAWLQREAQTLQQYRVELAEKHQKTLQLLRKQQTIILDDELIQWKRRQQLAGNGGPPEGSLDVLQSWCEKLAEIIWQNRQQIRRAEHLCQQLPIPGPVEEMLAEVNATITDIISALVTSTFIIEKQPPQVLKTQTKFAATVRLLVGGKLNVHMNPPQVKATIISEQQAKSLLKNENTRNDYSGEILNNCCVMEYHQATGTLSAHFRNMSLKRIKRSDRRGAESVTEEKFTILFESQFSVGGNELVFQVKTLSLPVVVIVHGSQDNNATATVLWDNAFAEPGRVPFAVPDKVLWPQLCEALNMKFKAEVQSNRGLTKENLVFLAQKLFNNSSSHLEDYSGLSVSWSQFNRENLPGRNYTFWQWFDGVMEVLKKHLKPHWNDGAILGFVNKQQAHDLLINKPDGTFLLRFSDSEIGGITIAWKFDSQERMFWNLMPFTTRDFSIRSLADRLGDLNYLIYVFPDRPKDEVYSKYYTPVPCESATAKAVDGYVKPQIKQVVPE
Chain of STAT4 (Q14765 133-705): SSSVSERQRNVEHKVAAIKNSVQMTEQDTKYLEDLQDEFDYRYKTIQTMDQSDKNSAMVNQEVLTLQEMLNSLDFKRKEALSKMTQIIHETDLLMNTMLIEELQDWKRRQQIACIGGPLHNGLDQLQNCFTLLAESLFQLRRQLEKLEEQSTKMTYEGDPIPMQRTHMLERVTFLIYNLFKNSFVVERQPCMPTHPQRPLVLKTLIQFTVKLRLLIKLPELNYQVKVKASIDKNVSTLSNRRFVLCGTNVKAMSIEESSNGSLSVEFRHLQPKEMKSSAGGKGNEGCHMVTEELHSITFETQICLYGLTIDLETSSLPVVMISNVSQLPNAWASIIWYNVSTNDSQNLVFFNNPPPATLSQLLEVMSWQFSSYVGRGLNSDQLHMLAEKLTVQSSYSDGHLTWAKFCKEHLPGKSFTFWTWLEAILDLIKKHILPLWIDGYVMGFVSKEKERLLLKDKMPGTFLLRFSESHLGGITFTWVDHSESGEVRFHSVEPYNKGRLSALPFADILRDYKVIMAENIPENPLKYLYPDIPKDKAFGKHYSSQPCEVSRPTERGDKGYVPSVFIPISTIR

NC(=O)CC[C@H](NC(=O)[C@@H]1CC[C@@H]2CCN(C(=O)CCCCCC#Cc3cccc4c3CN(C3CCC(=O)NC3=O)C4=O)C[C@H](NC(=O)c3cc4cc(C(F)(F)P(=O)(O)O)ccc4[nH]3)C(=O)N21)C(=O)NC(c1ccccc1)c1ccccc1 (stereo partly drawn) [SD-36, ((2-(((5S,8S,10aR)-8-(((S)-5-amino-1-(benzhydrylamino)-1,5-dioxopentan-2-yl)carbamoyl)-3-(8-(2-(2,6-dioxopiperidin-3-yl)-1-oxoisoindolin-4-yl)oct-7-ynoyl)-6-oxodecahydropyrrolo[1,2-a][1,5]diazocin-5-yl)carbamoyl)-1H-indol-5-yl)difluoromethyl)phosphonic acid]
apoptosis [1]: strong apoptotic cell death
Kd (STAT5B): > 10000 nM
expression of a set of STAT3 target genes in tumors (STAT3 target genes [2]): significantly down-regulated
Ki (STAT3 [3]): 11 nM
mouse STAT3 protein in liver, spleen, heart and kidney (mouse STAT3 protein): profound and durable depletion
tumor growth (SUP-M2 tumor; 50 mg/kg three times per week): completely inhibited tumor growth
tumor response (SUP-M2 tumor; 100 mg/kg three times per week, tumor free until day 30): Complete tumor regression
tumors with complete tumor regression (SUP-M2 tumor; 100 mg/kg twice a week for 3 weeks, day 29): 5 out of 7
expression of c-Myc [4]: reduced
weight loss or other signs of toxicity [5]: no significant weight loss
degradation of homozygous Y705F mutant STAT3 (mutated STAT3 proteins [6]): effectively degrades
degradation of endogenous D661Y and K658R mutant STAT3 (mutated STAT3 proteins [7]; 1 μM, 24 hr): efficiently degrades
degradation of STAT3 with mutations of Arg609 or Ser611/Ser613 (mutated STAT3 proteins [7]; transfected MDA-MB-231, 1 μM, 16 hr): resistant to degradation
DNA binding activities of STAT1, STAT5A or STAT5B [8]: no significant effect
persistence of regression after cessation of treatment (MOLM-16 tumors; [15]): at least 2 weeks
tumor response (MOLM-16 tumors; [15]): complete tumor regression
tumor growth (MOLM-16 tumors; 25 and 50 mg/kg weekly for 4 weeks): effectively inhibited tumor growth
Kd (STAT4): 1000 to 2000 nM
proteome-wide selectivity [9]: STAT3 was the only protein whose level was significantly decreased by ≥2-fold
monomeric and dimeric STAT3 protein [10]: completely depletes
Kd (STAT3 [11]): ~50 nM
binding selectivity for STAT3 over STAT1 and STAT4 (STAT3 [11]; BLI Kd): approximately 20 fold
expression of a set of STAT3 target genes (STAT3 target genes [12]): significantly down-regulated
STAT3 protein depleted (STAT3 [13]; DEL, 250 nM, 7 hr): > 50%
STAT3 protein depleted (STAT3 [13]; KI-JK, 250 nM, 7 hr): > 50%
levels of activated pSTAT3 (Y705) (STAT3 [13]; MOLM-16, 0.25 μM): effectively reduced
STAT3 protein depleted (STAT3 [13]; MOLM-16, 250 nM, 4 hr): > 90%
cellular STAT3 protein in SD-36 insensitive cell lines (STAT3 [13]; SD-36 insensitive cell lines): effectively depleted
STAT3 protein depleted (STAT3 [13]; SU-DHL-1, 250 nM, 7 hr): > 50%
hook effect (STAT3 [13]; concentrations as high as 10 μM, all cell lines tested): not observed
levels of STAT3 protein in PBMCs (STAT3 [13]; human PBMCs, 24 hr): potently and effectively reduced
tumor growth inhibited compared to the vehicle control (SU-DHL-1 xenograft; 50 mg/kg weekly): 50%
tumor response (SU-DHL-1 xenograft; 100 mg/kg on day 1, 3 and 5 per week): complete tumor regression
tumor response (SU-DHL-1 xenograft; 100 mg/kg weekly): rapid and complete tumor regression
tumors completely regressed (SU-DHL-1 xenograft; 100 mg/kg weekly, after 2 doses, by day 12): 7 out of 7
mice with no tumor returning (SU-DHL-1 xenograft; 100 mg/kg weekly, day 122, >100 days after the last dosing): 6 out of 7
tumor growth (SU-DHL-1 xenograft; 25 and 50 mg/kg on day 1, 3 and 5 per week): effectively inhibited tumor growth
tumor volume reduced (SU-DHL-1 xenograft; single dose 100 mg/kg, day 6): 80%
transcriptional activities of STAT1 or STAT5A/B [14]: minimal effect
